Experimental data: ChEMBL document CHEMBL1142894, “Preparation of 5-aryl-3-alkylthio-l,2,4-triazoles and corresponding sulfones with antiinflammatory-analgesic activity” (Bioorg Med Chem, 2007)
The source made the active and inactive calls. The rule behind the calls is not given here.

What was measured:
[1] = tested on: Mus musculus; test: Antiinflammatory activity against carrageenan-induced paw edema in Swiss albino mouse assessed as swelling thickness at 25 mg/kg, po after 180 mins; assay type: functional
Outline: (§1)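 Oral dosing in 0.5% CMC; vehicle to controls. Then carrageenan (0.5 mg/25 ll, freshly suspended in 154 mM saline) injected into the right hind paw subplantar tissue; saline into the left paw. Right-left footpad thickness difference measured by dial gauge calliper every 90 min over 6 h. Inhibition % is relative to vehicle control. n = 6; mean ± SEM.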

[2] = tested on: Mus musculus; test: Inhibition of carrageenan-induced paw edema in Swiss albino mouse at 100 mg/kg, po after 180 mins relative to control; assay type: functional; details: 3 h; outline: as §1
[3] = tested on: Mus musculus; test: Inhibition of carrageenan-induced paw edema in Swiss albino mouse at 25 mg/kg, po after 270 mins relative to control; assay type: functional; details: 4.5 h; outline: as §1
[4] = tested on: Mus musculus; test: Inhibition of carrageenan-induced paw edema in Swiss albino mouse at 100 mg/kg, po after 90 mins relative to control; assay type: functional; details: 1.5 h; outline: as §1
[5] = tested on: Mus musculus; test: Inhibition of carrageenan-induced paw edema in Swiss albino mouse at 200 mg/kg, po after 90 mins relative to control; assay type: functional; details: 1.5 h; outline: as §1
[6] = tested on: Mus musculus; test: Inhibition of p-benzoquinone-induced writhing in Swiss albino mouse at 100 mg/kg, po relative to control; assay type: functional
Outline: (§2)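 Mice, n = 6 per group, dosed orally with a suspension in 0.5% sodium CMC. 60 min later, 0.1 ml/10 g of 2.5% […] p-benzoquinone in distilled water given ip. Abdominal writhes counted per animal for 15 min, starting 5 min after injection. Expressed as % change in mean writhing count versus vehicle controls.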

[7] = tested on: Mus musculus; test: Inhibition of carrageenan-induced paw edema in Swiss albino mouse at 50 mg/kg, po after 180 mins relative to control; assay type: functional; details: 3 h; outline: as §1
[8] = tested on: Mus musculus; test: Analgesic activity against p-benzoquinone-induced abdominal constriction in Swiss albino mouse assessed as number of writhings at 25 mg/kg, po; assay type: functional, Abdomen
Outline: (§3)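 Test samples given orally in 0.5% CMC; vehicle to controls. 60 min later, 2.5% (v/v) p-benzoquinone in distilled water, 0.1 ml/10 g, given i.p. Mice housed singly; writhes counted for 15 min starting 5 min after injection. Activity is % change from vehicle controls. n = 6; mean ± SEM.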

[9] = tested on: Mus musculus; test: Gastric-ulcerogenic effect in Swiss albino mouse assessed as lesions at 25 mg/kg, po; assay type: functional, organism-based; set-up: dose 25 mg/kg
Outline: (§4)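 Mice killed under deep ether anesthesia 3 h after the writhing test; the oral dose in 0.5% CMC was the one used in that test. Stomachs removed, opened along the great curvature and examined under a dissecting microscope for lesions or bleeding. Reported as ratio of ulceration; n = 6.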

[10] = tested on: Mus musculus; test: Antiinflammatory activity against carrageenan-induced paw edema in Swiss albino mouse assessed as swelling thickness at 50 mg/kg, po after 360 mins; assay type: functional; outline: as §1
[11] = tested on: Mus musculus; test: Antiinflammatory activity against carrageenan-induced paw edema in Swiss albino mouse assessed as swelling thickness at 200 mg/kg, po after 90 mins; assay type: functional; outline: as §1
[12] = tested on: Mus musculus; test: Antiinflammatory activity against carrageenan-induced paw edema in Swiss albino mouse assessed as swelling thickness at 50 mg/kg, po after 180 mins; assay type: functional; outline: as §1
[13] = tested on: Mus musculus; test: Antiinflammatory activity against carrageenan-induced paw edema in Swiss albino mouse assessed as swelling thickness at 200 mg/kg, po after 360 mins; assay type: functional; outline: as §1
[14] = tested on: Mus musculus; test: Inhibition of carrageenan-induced paw edema in Swiss albino mouse at 200 mg/kg, po after 270 mins relative to control; assay type: functional; details: 4.5 h; outline: as §1
[15] = tested on: Mus musculus; test: Inhibition of carrageenan-induced paw edema in Swiss albino mouse at 25 mg/kg, po after 180 mins relative to control; assay type: functional; details: 3 h; outline: as §1
[16] = tested on: Mus musculus; test: Inhibition of carrageenan-induced paw edema in Swiss albino mouse at 200 mg/kg, po after 180 mins relative to control; assay type: functional; details: 3 h; outline: as §1
[17] = tested on: Mus musculus; test: Antiinflammatory activity against carrageenan-induced paw edema in Swiss albino mouse assessed as swelling thickness at 100 mg/kg, po after 270 mins; assay type: functional; outline: as §1
[18] = tested on: Mus musculus; test: Antiinflammatory activity against carrageenan-induced paw edema in Swiss albino mouse assessed as swelling thickness at 100 mg/kg, po after 360 mins; assay type: functional; outline: as §1
[19] = tested on: Mus musculus; test: Inhibition of p-benzoquinone-induced writhing in Swiss albino mouse at 200 mg/kg, po relative to control; assay type: functional; outline: as §2
[20] = tested on: Mus musculus; test: Antiinflammatory activity against carrageenan-induced paw edema in Swiss albino mouse assessed as swelling thickness at 200 mg/kg, po after 180 mins; assay type: functional; outline: as §1
[21] = tested on: Mus musculus; test: Inhibition of carrageenan-induced paw edema in Swiss albino mouse at 100 mg/kg, po after 360 mins relative to control; assay type: functional; details: 6 h; outline: as §1
[22] = tested on: Mus musculus; test: Acute toxicity in Swiss albino mouse assessed as lethal effect at 200 mg/kg/day, po after 72 hrs; assay type: organism-based; set-up: route oral; details: in vivo
Outline: (§5)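 Oral single dose suspended in 0.5% carboxymethylcellulose, given after a 24 h fast; food and water returned 1 h after dosing. Vehicle-only controls. Mice observed at 1 h, then once daily for 72 h, for toxic signs and mortality.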

[23] = tested on: Mus musculus; test: Antiinflammatory activity against carrageenan-induced paw edema in Swiss albino mouse assessed as swelling thickness at 100 mg/kg, po after 90 mins; assay type: functional; outline: as §1
[24] = tested on: Mus musculus; test: Inhibition of carrageenan-induced paw edema in Swiss albino mouse at 50 mg/kg, po after 90 mins relative to control; assay type: functional; details: 1.5 h
Outline: (§6)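 Mice, n = 6 per group. Test agent given orally as a suspension in 0.5% sodium CMC in distilled water; controls received vehicle only. Afterwards, 0.5 mg/25 ll carrageenan in saline (154 mM NaCl) injected subplantar into the right hind paw, saline into the left. Right-minus-left footpad thickness measured by dial gauge caliper every 90 min for 6 h. Inhibition is relative to vehicle-control group means.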

[25] = tested on: Mus musculus; test: Inhibition of p-benzoquinone-induced writhing in Swiss albino mouse at 50 mg/kg, po relative to control; assay type: functional; outline: as §2
[26] = tested on: Mus musculus; test: Antiinflammatory activity against carrageenan-induced paw edema in Swiss albino mouse assessed as swelling thickness at 25 mg/kg, po after 90 mins; assay type: functional; outline: as §1
[27] = tested on: Mus musculus; test: Analgesic activity against p-benzoquinone-induced abdominal constriction in Swiss albino mouse assessed as number of writhings at 200 mg/kg, po; assay type: functional, Abdomen; outline: as §3
[28] = tested on: Mus musculus; test: Antiinflammatory activity against carrageenan-induced paw edema in Swiss albino mouse assessed as swelling thickness at 50 mg/kg, po after 90 mins; assay type: functional; outline: as §1
[29] = tested on: Mus musculus; test: Antiinflammatory activity against carrageenan-induced paw edema in Swiss albino mouse assessed as swelling thickness at 50 mg/kg, po after 270 mins; assay type: functional; outline: as §1
[30] = tested on: Mus musculus; test: Inhibition of carrageenan-induced paw edema in Swiss albino mouse at 25 mg/kg, po after 90 mins relative to control; assay type: functional; details: 1.5 h; outline: as §1
[31] = tested on: Mus musculus; test: Inhibition of carrageenan-induced paw edema in Swiss albino mouse at 200 mg/kg, po after 360 mins relative to control; assay type: functional; details: 6 h; outline: as §1
[32] = tested on: Mus musculus; test: Inhibition of carrageenan-induced paw edema in Swiss albino mouse at 25 mg/kg, po after 360 mins relative to control; assay type: functional; details: 6 h; outline: as §1
[33] = tested on: Mus musculus; test: Antiinflammatory activity against carrageenan-induced paw edema in Swiss albino mouse assessed as swelling thickness at 200 mg/kg, po after 270 mins; assay type: functional; outline: as §1
[34] = tested on: Mus musculus; test: Antiinflammatory activity against carrageenan-induced paw edema in Swiss albino mouse assessed as swelling thickness at 100 mg/kg, po after 180 mins; assay type: functional; outline: as §1
[35] = tested on: Mus musculus; test: Inhibition of carrageenan-induced paw edema in Swiss albino mouse at 50 mg/kg, po after 270 mins relative to control; assay type: functional; details: 4.5 h; outline: as §6
[36] = tested on: Mus musculus; test: Antiinflammatory activity against carrageenan-induced paw edema in Swiss albino mouse assessed as swelling thickness at 25 mg/kg, po after 360 mins; assay type: functional; outline: as §1
[37] = tested on: Mus musculus; test: Analgesic activity against p-benzoquinone-induced abdominal constriction in Swiss albino mouse assessed as number of writhings at 100 mg/kg, po; assay type: functional, Abdomen; outline: as §3
[38] = tested on: Mus musculus; test: Inhibition of carrageenan-induced paw edema in Swiss albino mouse at 50 mg/kg, po after 360 mins relative to control; assay type: functional; details: 6 h; outline: as §6
[39] = tested on: Mus musculus; test: Inhibition of carrageenan-induced paw edema in Swiss albino mouse at 100 mg/kg, po after 270 mins relative to control; assay type: functional; details: 4.5 h; outline: as §1
[40] = tested on: Mus musculus; test: Analgesic activity against p-benzoquinone-induced abdominal constriction in Swiss albino mouse assessed as number of writhings at 50 mg/kg, po; assay type: functional, Abdomen; outline: as §3
[41] = tested on: Mus musculus; test: Antiinflammatory activity against carrageenan-induced paw edema in Swiss albino mouse assessed as swelling thickness at 25 mg/kg, po after 270 mins; assay type: functional; outline: as §1
[42] = tested on: Mus musculus; test: Acute toxicity in Swiss albino mouse assessed as lethal effect at 25 mg/kg/day, po after 72 hrs; assay type: organism-based; set-up: route oral; details: in vivo; outline: as §5
[43] = tested on: Mus musculus; test: Inhibition of p-benzoquinone-induced writhing in Swiss albino mouse at 25 mg/kg, po relative to control; assay type: functional; outline: as §2
[44] = tested on: Mus musculus; test: Acute toxicity in Swiss albino mouse assessed as lethal effect at 50 mg/kg/day, po after 72 hrs; assay type: organism-based; set-up: route oral; details: in vivo; outline: as §5
[45] = tested on: Mus musculus; test: Acute toxicity in Swiss albino mouse assessed as lethal effect at 100 mg/kg/day, po after 72 hrs; assay type: organism-based; set-up: route oral; details: in vivo; outline: as §5
[46] = tested on: Mus musculus; test: Gastric-ulcerogenic effect in Swiss albino mouse assessed as lesions at 50 mg/kg, po; assay type: functional, organism-based; set-up: dose 50 mg/kg; outline: as §4

With `CS(=O)(=O)c1nc(-c2ccccc2Cl)n[nH]1` the Activity [1] was 56.9 10^-2mm, the inhibition in vivo at 100 mg/kg [2] was 24.3% and the inhibition in vivo at 25 mg/kg [3] was 7.1%. For the same compound, the inhibition in vivo at 100 mg/kg [4] was 21.9%, the inhibition in vivo at 200 mg/kg [5] was 6.4% and the inhibition in vivo at 100 mg/kg [6] was 31.9%. For the same compound, the inhibition in vivo at 50 mg/kg [7] was 30.6%, the Activity [8] was 40.1 and the Activity [9] was “Active”. The Activity [10] was 45.5 10^-2mm, the Activity [11] was 49.8 10^-2mm and the Activity [12] was 41.2 10^-2mm. For the same compound, the Activity [13] was 65.1 10^-2mm, the inhibition in vivo at 200 mg/kg [14] was 7.7% and the inhibition in vivo at 25 mg/kg [15] was 4.2%. The inhibition in vivo at 200 mg/kg [16] was 8.1%, the Activity [17] was 41.3 10^-2mm and the Activity [18] was 44.5 10^-2mm. The inhibition in vivo at 200 mg/kg [19] was 11.9%, the Activity [20] was 54.6 10^-2mm and the inhibition in vivo at 100 mg/kg [21] was 35.3%. The Activity [22] was “Non-toxic”, the Activity [23] was 35 10^-2mm and the inhibition in vivo at 50 mg/kg [24] was 26.5%. For the same compound, the inhibition in vivo at 50 mg/kg [25] was 40.9%, the Activity [26] was 49.1 10^-2mm and the Activity [27] was 45.3. The Activity [28] was 39.1 10^-2mm, the Activity [29] was 43.1 10^-2mm and the inhibition in vivo at 25 mg/kg [30] was 7.7%. For the same compound, the inhibition in vivo at 200 mg/kg [31] was 9.6%, the inhibition in vivo at 25 mg/kg [32] was 6.8% and the Activity [33] was 59.8 10^-2mm. For the same compound, the Activity [34] was 39 10^-2mm, the inhibition in vivo at 50 mg/kg [35] was 33.5% and the Activity [36] was 67.1 10^-2mm. It also gave an Activity [37] of 32.2, an inhibition in vivo at 50 mg/kg [38] of 36.8% and an inhibition in vivo at 100 mg/kg [39] of 29.8%. For the same compound, the Activity [40] was 30.4, the Activity [41] was 60.2 10^-2mm and the Activity [42] was “Non-toxic”. For the same compound, the inhibition in vivo at 25 mg/kg [43] was 21.9%, the Activity [44] was “Non-toxic” and the Activity [45] was “Non-toxic”. For the same compound, the Activity [46] was “Active”.
